CHRM1 agonist = agonists of human M1 muscarinic receptor; AID 588814; activation, % at 3 µM; 360,000 tested, 0.33% active; CHO-K1 hM1, Fluo-8 calcium fluorescence, agonist mode; 0% DMSO, 100% acetylcholine EC100; P11229;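 active means activation above the run's mean compound activation plus 3 SD, cut at about 16% in these data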;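 further: peak over basal fluorescence ratio within a 140 s kinetic read after compound addition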
TAAR1 agonist = human TAAR1 agonism; Q96RJ0; CHO RD-HGA16 TAAR1, Fluo-8 calcium fluorescence; vehicle wells 0%, saturating PEA agonist 100%; activation, % at 3 µM; 360,000 tested, 0.99% active; AID 624467;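 active means activation above the mean activation of all test compounds in the run plus 3 SD, cut at about 38% in these data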
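Test system: RD-HGA16 (CHO) cells co-expressing Gα16 and hTAAR1 / Benchmarks: DMSO vehicle as 0%, PEA at EC100 as 100% / Repeats: no replicates (n 1) / Measure: % activation from peak over basal fluorescence ratio, DMSO-to-PEA scaled / Timing: 17-24 h plating, Fluo-8 75 min 37 °C, 30 min RT / Technique: kinetic Fluo-8 calcium fluorescence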
M1 antag = human CHRM1 antagonism; 360,000 tested, 1.3% active; CHO-K1 hM1, Fluo-8 calcium fluorescence, ACh EC80 antagonist; inhibition, % at 3 µM;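 active means percent inhibition above its own plate's cutoff, namely the mean of that plate's compound wells plus 3 SD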;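 further: peak over basal fluorescence ratio during 140 s after agonist addition; 0% = ACh EC80 plus DMSO and 100% = DMSO alone without agonist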
m5-HT2A agonist = agonists of mouse serotonin 5-HT2A receptor (HTR2A); P35363; CHO-K1 mHTR2A beta-arrestin complementation, luminescence; percent of 30 µM serotonin response; activation, % at 7.6 µM; 360,000 tested, 0.66% active; AID 624169;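 active means activation above a run cutoff, the mean activation of all tested compounds plus 3 SD, cut at about 14% in these data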;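 further: 0% = plate median of compound wells and 100% = 30 µM serotonin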
Target sequence (P35363 whole entry, looked up): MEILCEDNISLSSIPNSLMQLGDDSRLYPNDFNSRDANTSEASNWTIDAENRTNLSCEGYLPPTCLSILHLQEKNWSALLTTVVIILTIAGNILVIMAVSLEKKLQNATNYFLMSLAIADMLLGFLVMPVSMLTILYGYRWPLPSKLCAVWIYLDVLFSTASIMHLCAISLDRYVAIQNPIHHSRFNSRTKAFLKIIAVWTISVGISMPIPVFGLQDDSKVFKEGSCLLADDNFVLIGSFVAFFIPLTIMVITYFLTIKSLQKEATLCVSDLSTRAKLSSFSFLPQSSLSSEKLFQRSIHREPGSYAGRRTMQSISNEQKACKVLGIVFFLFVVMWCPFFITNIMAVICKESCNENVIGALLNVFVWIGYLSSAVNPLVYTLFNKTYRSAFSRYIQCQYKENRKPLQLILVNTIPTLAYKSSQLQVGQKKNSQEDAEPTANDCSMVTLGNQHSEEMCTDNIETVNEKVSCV
TAAR1 antagonist = antagonists of human TAAR1; CHO RD-HGA16 TAAR1, Fluo-8 calcium fluorescence, antagonist; Q96RJ0; inhibition, % at 3 µM; 360,000 tested, 1.5% active;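 active means inhibition above a per-plate cutoff, the mean inhibition of test compounds on that plate plus 3 SD, cut at about 49% in these data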;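 further: 0% = DMSO plus EC80 beta-PEA response and 100% = DMSO alone without agonist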
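Test system: hTAAR1-expressing CHO RD-HGA16 cells, Gα16-coupled; Probe or stimulus: EC80 β-phenethylamine stimulus; Compound dosing: single nominal final test compound concentration of 3 µM; Timing: 140 s kinetic read after compound, 140 s after agonist; Signal: Fluo-8 calcium-sensitive fluorescence; Measure: % inhibition of agonist calcium response; Controls: DMSO and EC80 PEA controls.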
M1 PAM = human CHRM1 positive allosteric modulation; P11229; CHO-K1 hM1, Fluo-8 calcium fluorescence, ACh EC20; 0% = ACh EC20, 100% = maximal ACh; activation, % at 3 µM; 360,000 tested, 0.088% active; in the data active means activation above about 19%, passing the limit was not always enough
An asterisk follows results filed as active. Only some compounds are listed: those with a hit (about 3.9% of all), similar ones and a draw of the others.

For CCOC(=O)C1CCCN(CCC(=O)Nc2ccc(Br)c(C)c2)C1 (stereo not drawn) the results were CHRM1 agonist 24.2*, TAAR1 agonist 21.0, M1 antag -0.7, m5-HT2A agonist -5.5, TAAR1 antagonist 30.6 and M1 PAM -7.0.
Screening COc1cc(/C=N/NC(=O)NC23CC4CC(CC(C4)C2)C3)ccc1OCC(N)=O returned CHRM1 agonist 5.3, TAAR1 agonist 27.9, M1 antag 24.5, m5-HT2A agonist 8.3, TAAR1 antagonist 58.1* and M1 PAM -8.0.
For Clc1ccc(CCNc2ncnc3c2nnn3Cc2ccccc2)cc1 the results were CHRM1 agonist -2.7, TAAR1 agonist 37.7*, M1 antag -18.2, m5-HT2A agonist 6.3, TAAR1 antagonist -32.5 and M1 PAM 15.5.
COc1ccc(C(=O)C(C)[n+]2ccc(C)c3ccccc32)cc1[N+](=O)[O-] (stereo not drawn) was read as CHRM1 agonist -4.1, TAAR1 agonist 7.4, M1 antag 43.4*, m5-HT2A agonist -1.5, TAAR1 antagonist -3.5 and M1 PAM -21.8.
COc1ccc2nc(C)cc(N/N=C/c3cccc(OC)c3O)c2c1 was read as CHRM1 agonist -2.9, TAAR1 agonist -0.5, M1 antag -2.8, m5-HT2A agonist -0.7, TAAR1 antagonist -8.1 and M1 PAM -2.9.
`CC(C)(C)c1ccc(NC(=O)COc2ccc(-n3ccnc3)cc2)cc1` gave CHRM1 agonist 0.5, TAAR1 agonist 21.7, M1 antag 13.2, m5-HT2A agonist -0.6, TAAR1 antagonist 56.9* and M1 PAM -6.8.
For CC(C)OC(=O)c1ccc(NC(=S)NC(=O)c2cncc(Br)c2)cc1 the results were CHRM1 agonist -3.7, TAAR1 agonist -1.3, M1 antag -7.0, m5-HT2A agonist -2.5, TAAR1 antagonist -6.4 and M1 PAM 1.4.
For Cc1ccc(-n2c(C)cc(C(=O)COc3c(CO)cc(F)cc3CO)c2C)cc1C the results were CHRM1 agonist -2.7, TAAR1 agonist 9.2, M1 antag 3.6, m5-HT2A agonist -2.4, TAAR1 antagonist 56.2* and M1 PAM 1.9.
COc1ccc(C2/C(=C(/O)c3ccccc3)C(=O)C(=O)N2C)cc1OC (stereo not drawn) was read as CHRM1 agonist -1.8, TAAR1 agonist -0.5, M1 antag -13.0, m5-HT2A agonist 2.3, TAAR1 antagonist -17.8 and M1 PAM 9.0.
COC(=O)[C@]1(Cc2ccccc2)NC=C(C(=O)c2ccccc2)[C@@H]1c1cccs1 was read as TAAR1 agonist 0.3 and TAAR1 antagonist -11.1.
Screening COCCNC(=O)C(c1ccc(C)o1)N(Cc1ccc(OC)cc1)C(=O)Cn1nnc2ccccc21 (stereo not drawn) returned CHRM1 agonist 23.1*, TAAR1 agonist 41.0*, M1 antag -29.3, m5-HT2A agonist 7.1, TAAR1 antagonist 31.4 and M1 PAM 0.3.
Screening Cc1ccc(C(=O)Nc2ccccc2N2CCCC2)cc1 returned CHRM1 agonist -6.9, TAAR1 agonist 4.3, M1 antag -6.9, m5-HT2A agonist -6.3, TAAR1 antagonist -18.7 and M1 PAM 5.0.
For CN1C(C(=O)N2CCc3ccccc3C2)=CC(c2ccc(F)cc2)=NS1(=O)=O the results were CHRM1 agonist -3.1, TAAR1 agonist 42.2*, M1 antag 11.5, m5-HT2A agonist -3.2, TAAR1 antagonist 9.2 and M1 PAM -9.1.
Screening CN(C)/C=N/NC(=O)c1ccc(Cl)cc1 returned CHRM1 agonist -6.7, TAAR1 agonist 2.3, M1 antag 3.8, m5-HT2A agonist 1.2, TAAR1 antagonist 2.9 and M1 PAM -0.3.
O=C(NN=Cc1ccccc1O)c1cccc([N+](=O)[O-])c1 was read as CHRM1 agonist -1.5, TAAR1 agonist 2.3, M1 antag -3.6, m5-HT2A agonist -11.7, TAAR1 antagonist 6.5 and M1 PAM 0.0.
For COC(=O)c1cc(S(=O)(=O)NCc2ccc3c(c2)OCO3)cn1C the results were CHRM1 agonist -2.0, TAAR1 agonist -0.7, M1 antag -3.8, m5-HT2A agonist 3.0, TAAR1 antagonist -13.2 and M1 PAM 4.7.
Screening COCCNCC(=O)Nc1nc(C)cs1 returned CHRM1 agonist -3.1, TAAR1 agonist -0.3, M1 antag -7.7, m5-HT2A agonist -0.7, TAAR1 antagonist 2.7 and M1 PAM 8.0.
For Cc1c(CCOC(=O)C23CC4(C)CC(C)(CC(C)(C4)C2)C3)sc[n+]1CC(=O)c1ccccc1 the results were CHRM1 agonist -8.9, TAAR1 agonist 0.0, M1 antag 32.1*, m5-HT2A agonist -7.2, TAAR1 antagonist -3.4 and M1 PAM -24.3.
For O=C(/C=C/c1cccs1)Nc1cccc(NC(=O)/C=C/c2cccs2)n1 the results were CHRM1 agonist -3.4, TAAR1 agonist 9.8, M1 antag 46.7*, m5-HT2A agonist -7.0, TAAR1 antagonist 23.0 and M1 PAM -21.9.
`CCCc1c(-c2cccc(Br)c2)ncn1CCc1ccccc1OC` gave TAAR1 agonist 20.3 and TAAR1 antagonist 33.4.
Screening COc1cccc(-c2c(C#N)c(SC)nc3cc(C)nn23)c1 returned CHRM1 agonist -2.5, TAAR1 agonist 6.7, M1 antag -8.2, m5-HT2A agonist 1.6, TAAR1 antagonist 0.6 and M1 PAM 5.7.
`O=C(O)c1cc(O)ccc1N=Nc1ccccc1` gave CHRM1 agonist -4.4, TAAR1 agonist 3.7, M1 antag 6.9, m5-HT2A agonist -0.9, TAAR1 antagonist -18.3 and M1 PAM -5.2.
`COc1ccc(CCN2C(=O)C(Oc3ccccc3C)C2c2ccc3c(c2)OCO3)cc1OC` (stereo not drawn) gave CHRM1 agonist -0.8, TAAR1 agonist 6.7, M1 antag 15.4, m5-HT2A agonist 0.4, TAAR1 antagonist 54.7* and M1 PAM -5.8.
For CC(=O)Nc1ccc(S(=O)(=O)N2CCC3(CC2)CC(=O)c2ccccc2O3)cc1 the results were CHRM1 agonist -2.7, TAAR1 agonist 3.1, M1 antag 31.6*, m5-HT2A agonist -1.5, TAAR1 antagonist 13.2 and M1 PAM -14.7.
`CS/C(Nc1cc(Cl)ccc1Cl)=C(/C#N)C(=O)c1ccco1` gave CHRM1 agonist 2.0, TAAR1 agonist -0.6, M1 antag 1.9, m5-HT2A agonist 5.0, TAAR1 antagonist -27.0 and M1 PAM 3.0.
O=C(Nc1cccc(F)c1)Nc1cccc(Cl)c1 was read as CHRM1 agonist 3.0, TAAR1 agonist 8.8, M1 antag 42.6*, m5-HT2A agonist 1.1, TAAR1 antagonist -14.2 and M1 PAM -21.0.
